Published values pooled from the literature.
Compare with care: the assays were run in different laboratories.
HTR1D: 5-hydroxytryptamine receptor 1D (HTR1D, Homo sapiens, UniProt P28221)

COc1ccccc1N1CCN(Cc2coc3ccc(C)cc3c2=O)CC1 — Ki (HTR1D; ligand displacement, radioligand): 0.464 µM
O=C(NO)c1ccccc1 — IC50 (Histone deacetylase 6, CD2 (hdac6, Danio rerio, UniProt F8W4B7); enzyme activity, inhibitor, fluorescence): 3.42 µM
CC[C@H]1NC(=O)[C@@H]2CSC(=N2)[C@@H](Cc2ccccc2)N(C)C(=O)[C@@H]2CCCN2C(=O)[C@H](C(C)C)N(C)C(=O)[C@H](Cc2ccccc2)OC(=O)[C@H](C)[C@@H](C)NC(=O)[C@@H]([C@@H](C)O)NC(=O)[C@@H](CC(C)C)N(C)C(=O)[C@@H]2CSC1=N2 — IC50 (Dipeptidyl peptidase 8 (Homo sapiens, UniProt Q6V1X1); enzyme activity, inhibitor): 11.5 µM
CSCC[C@H](NC(=O)[C@H](Cc1c[nH]c2ccccc12)NC(=O)CNC(=O)[C@H](Cc1ccc(O)cc1)NC(=O)[C@H](C)NC(=O)[C@@H](CCC(=O)O)NC(=O)CN1CCN(CC(=O)O)CCN(CC(=O)O)CCN(CC(=O)O)CC1)C(=O)N[C@@H](CC(=O)O)C(=O)N(C)[C@@H](Cc1ccccc1)C(N)=O — IC50 (Gastrin/cholecystokinin type B receptor (Rattus norvegicus, UniProt P30553); ligand displacement, radioligand): 0.0226 µM
COc1ccccc1N1CCN(Cc2coc3c(Cl)cc(Cl)cc3c2=O)CC1 — Ki (HTR1D; ligand displacement, radioligand): 2.06 µM
CC(C)Cc1ccc([C@@H](C)C(=O)O)cc1 — IC50 (Histone acetyltransferase KAT2B (KAT2B, Homo sapiens, UniProt Q92831); enzyme activity, inhibitor, mobility shift): ~6000 µM
CCCCCc1cc(O)c2c(c1)OC(C)(CCC=C(C)C)C=C2 (stereo not shown) — IC50 (Polyunsaturated fatty acid 5-lipoxygenase (ALOX5, Homo sapiens, UniProt P09917); enzyme activity in cells, inhibitor): 1.5 µM
Cn1cc(-c2cc(F)cc(N3CCn4c(cc5c4CCCC5)C3=O)c2CO)cc(Nc2ccc(N3CCN(C4COC4)CC3)cn2)c1=O — Ki (Tyrosine-protein kinase Yes (YES1, Homo sapiens, UniProt P07947); enzyme activity, inhibitor, FRET): 0.637 µM
NCCC[C@H](N)C(=O)O — Ki (Arginase (Schistosoma mansoni, UniProt Q6WVP6); enzyme activity, inhibitor, absorbance): 1900 µM
CCOc1ccccc1N1CCN(Cc2coc3ccccc3c2=O)CC1 — Ki (HTR1D; ligand displacement, radioligand): 0.633 µM
OC12CCCCC1C(c1ccccc1)NCC2 (stereo not shown) — Ki (Sodium-dependent serotonin transporter (Slc6a4, Rattus norvegicus, UniProt P31652); ligand displacement, radioligand): > 20 µM
CSCC[C@H](NC(=O)[C@@H]1CCCN1C(=O)CNC(=O)c1ccc2c(c1)C(=O)OC21c2ccc(O)cc2Oc2cc(O)ccc21)C(=O)N[C@@H](CCC(N)=O)C(=O)N[C@H](C(=O)N[C@@H](CO)C(=O)N[C@H](C(=O)N1CCC[C@H]1C(=O)N[C@@H](CCCCN)C(=O)N[C@@H](CC(N)=O)C(=O)NCC(=O)O)[C@@H](C)OP(=O)(O)O)[C@@H](C)O — Kd (Serine/threonine-protein kinase PLK2, polo-box (PLK2, Homo sapiens, UniProt Q9NYY3); binding, FP): 0.0504 µM
Cc1cccc(N2CCN(Cc3coc4ccc(Cl)cc4c3=O)CC2)c1C — Ki (HTR1D; ligand displacement, radioligand): 0.546 µM
O=C(CCCCCCNC(=O)c1cnc(N(c2ccccc2)c2ccccc2)nc1)NO — EC50 (ATP-dependent translocase ABCB1 (ABCB1, Homo sapiens, UniProt P08183); ATPase activity, activator; cell membranes): ~7.5 µM
C#CCNC(=O)c1cc2ccc(N(CC)CC)cc2oc1=O — IC50 (Acetylcholinesterase (Ache, Mus musculus, UniProt P21836); enzyme activity, inhibitor, Ellman; pH 7.6): 1 µM
C[C@]12CCc3c(ccc4cc(O)ccc34)[C@@H]1CCC2=O — Ki (ksi (Comamonas testosteroni, UniProt P00947); enzyme activity, inhibitor, absorbance): 5 µM
